The list is not random: actives were taken first. Their share in the collection is about 1.5%.
STAT1 inh = STAT1 signaling inhibition; NIH 3T3 STAT1-luciferase reporter, IFN-gamma, luminescence; inhibition, % at 5.5 µM; 200,000 compounds, 0.35% hits;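 active = inhibition above a set limit, the mean inhibition across all tested compounds plus 3 SD, cut at about 34% in these data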
STAT3 inh = inhibitors of IL-6 induced STAT3 signaling; U3A cells, IL-6 STAT3-luciferase reporter, luminescence; host cell line lacks STAT1; inhibition, % at 5.5 µM; 190,000 compounds, 0.89% hits; AID 862;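 active = inhibition above the mean inhibition across all screened compounds plus 3 SD, cut at about 44% in these data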
TAG inh = inhibitors of triacylglycerol accumulation; H9c2 cells, Nile Red lipid (TAG) fluorescence; cells loaded with 200 µM oleic acid; 230,000 compounds, 0.66% hits; inhibition, % at 12.5 µM;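 active = pattern-corrected inhibition of lipid staining of at least 50% with the nuclear-stain viability signal not falling by more than 50%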
Platelet DG rel = modulates dense granule release in human platelets | 300,000 compounds, 0.22% hits | human platelet-rich plasma, SFLLRN dense granule ATP release, luminescence | inhibition, %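 (compounds screened at 7.5 µM in platelet-rich plasma)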;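 active = mean replicate score, as percent of positive control, at or above 50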
Hep lipid drop = hepatic lipid droplet formation modulation; AML12 mouse hepatocytes, oleate lipid droplets, BODIPY imaging; inhibition, % at 6.5 µM; 240,000 compounds, 0.4% hits;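 active = lipid droplet intensity inhibited by at least 50%, with more than 500 cells counted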
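Test system: AML12 hepatocytes (mouse); reagent: oleate loading, 100 µM; dosing: one dose, 6.5 µM compound; incubation: overnight exposure; signal: fluorescence imaging, 20x objective, two fields per well; read-out basis: % inhibition of corrected integrated BODIPY droplet signal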
PPC-1+TRAIL kill = PPC-1 cancer cell killing with TRAIL present | PPC-1 cells + TRAIL, ATPLite viability luminescence | cell killing (% activity), % at 4 µM or 5 µM | 220,000 compounds, 0.41% hits | AID 1443;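 active = cell killing above 50% in the first pass at 4 µM, then a duplicate retest at 5 µM averaging 50% or more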
H9c2 TAG conf = confirmation of triacylglycerol accumulation inhibitors; shares compounds with TAG inh; H9c2 lipid accumulation, Nile Red fluorescence; cells loaded with 200 µM oleic acid; inhibition, % at 12.5 µM; 990 compounds, 71% hits;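 active = mean inhibition across replicates of 40% or more; inactive = mean inhibition below 40%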
Numbers stand for hits; - = inactive; . = no result given; ! = repeats disagree.

SMILES	STAT1 inh	STAT3 inh	TAG inh	Platelet DG rel	Hep lipid drop	PPC-1+TRAIL kill	H9c2 TAG conf
O=C(COC(=O)c1cc([N+](=O)[O-])ccc1N1CCOCC1)Nc1ccc(Cl)cn1	.	.	50.7	-	-	.	-
CSc1sc(-c2ccnc(=S)[nH]2)c(-c2ccccc2)c1C#N	.	.	75.5	-	-	-	-
CO/N=C\CC(=O)Nc1ccc(Oc2ccccc2)cc1	-	-	61	-	-	-	81
COc1cc(CN2C[C@@H](CO)O[C@@H](n3cnc4c(NCc5ccc(F)cc5)ncnc43)C2)cc(OC)c1OC	.	.	-	.	.	.	.
Cc1cccc(NC(=O)c2nc[nH]c2C(=O)NCCCCCCNC(=O)c2[nH]cnc2C(=O)Nc2cccc(C)c2)c1	.	.	75.6	.	.	.	-
CCCCOc1ccc(CSC2=NCCN2)cc1[N+](=O)[O-]	-	-	56	-	-	-	69
Cc1c(/C(O)=C2/C(=O)C(=O)N(Cc3cccnc3)C2c2cccs2)cnn1-c1ccccc1 (stereo unspecified)	-	-	-	-	-	-	.
COc1ccc(CNC(=O)c2ccc(N3CCC4(CC3)CC(c3ccc(Cl)cc3)=NO4)c(NC(=O)c3ccccc3)c2)cc1	.	.	-	-	.	.	.
Nc1ccc(C#Cc2ccccc2)cc1	-	-	.	-	.	-	.
O=C(O)CC1(CC(=O)NCc2ccc(C(F)(F)F)cc2)CCCCC1	.	.	-	-	-	-	.
CC(=O)c1ccc2c(c1)N(Cc1ccccc1)C(=O)C(C)S2 (stereo unspecified)	.	.	-	.	.	.	.
Cc1nnsc1C(=O)N/N=C/c1ccccc1	-	-	-	-	-	-	.
COc1cc(NC(=O)c2cc3cccc(OC)c3o2)cc(C(=O)Nc2cccc(C(F)(F)F)c2)c1	.	.	55	-	-	-	69
COc1ccc(NC(=O)Cn2c(-c3ccccc3)cn(-c3ccc(C)cc3)c2=O)cc1	-	-	56	-	-	-	-
CCCCC(CC)C(=O)Nc1cc(C(=O)NCc2ccc(C)cc2)ccc1N1CCC2(CC1)CC(c1ccccc1)=NO2 (stereo unspecified)	.	.	56	-	-	.	55
Nc1ccccc1Nc1cccc(C(F)(F)F)c1	-	-	68.4	-	-	-	74.4
CCCCCCCC(=O)Nc1cc(C(=O)NCCC)ccc1N1CCC2(CC1)CC(c1cccc(Br)c1)=NO2	.	.	70	-	.	.	61
CCCCCc1cc(=O)oc2c(C(CCN3CCN(c4ccccc4)CC3)c3ccc(N(C)C)cc3)c(OC)cc(OC)c12 (stereo unspecified)	.	.	73.1	-	-	-	62.6
COc1ccccc1CNC(=O)CN1C(=O)NC(c2ccccc2)(c2ccc(C)c(C)c2)C1=O (stereo unspecified)	.	.	53.5	.	.	.	-
CC1CCCN(S(=O)(=O)c2cc(C(=O)NCCc3ccc(S(N)(=O)=O)cc3)ccc2Cl)C1 (stereo unspecified)	.	.	-	.	.	.	.
CCOC(=O)c1cc(CC)sc1NC(=O)c1cc([N+](=O)[O-])ccc1N1CCOCC1	-	-	91.5	-	.	-	59.8
CC(C)(C)NC(=O)C(c1ccc(-c2ccccc2)cc1)N(C[C@H]1CC[C@@H]([C@@H]2CC[C@H](CO)O2)O1)C(=O)c1ccc(-c2ccccc2)cc1 (stereo partly specified)	.	.	60	.	.	.	67
Nc1c(Cl)ncnc1N/N=C/c1ccccn1	-	-	.	.	-	-	.
CCCCCc1cc(=O)oc2c(C(CCN(CC)CC)c3cc(OC)c(OC)c(OC)c3)c(OC)cc(OC)c12 (stereo unspecified)	.	.	114.4	-	-	-	96.7
CCOc1ccc(CCNC(=O)CN(C)S(=O)(=O)c2cccc3nsnc23)cc1OCC	-	-	50.6	-	.	-	43.7
SMILES	STAT1 inh	STAT3 inh	TAG inh	Platelet DG rel	Hep lipid drop	PPC-1+TRAIL kill	H9c2 TAG conf
OC[C@@H]1CN(C2CCCC2)C[C@H](n2cnc3c(NC4CC4)ncnc32)O1	.	.	-	.	.	.	.
CN(C)CCCNC(=O)C[C@H]1C[C@H](C(=O)N2CCCCC2)[C@@]2(C)c3[nH]c4cc(-c5ccco5)ccc4c3CCN2C1=O	.	.	57.8	.	.	.	-
C=CCOC(=O)C1=C[C@H](c2ccccc2)[C@@H](CCCO)[C@H](OCC)O1	-	.	-	-	-	-	.
Cc1cc(C)c2nc(N3CCC(C(=O)NCCCN4CCCCC4)CC3)sc2c1	-	-	60	-	-	-	-
CCOc1ccccc1N1CCN(S(=O)(=O)c2ccc3c4c(cccc24)C(=O)N3)CC1	-	-	52	-	-	-	-
O=C(c1ccc2c(c1)C(=O)N(CCCO)C2=O)c1ccc2c(c1)C(=O)N(CCCO)C2=O	-	-	-	.	-	-	.
CCCN(CCC)CCNC(=O)c1cc2c(=O)n(CC)c3ccccc3c2s1	.	.	52	-	-	-	68
Cn1c(=O)c2c(nc(NCc3ccco3)n2C)n(C)c1=O	-	-	.	-	-	-	.
COc1cccc(C(=O)N2CCCc3ccccc32)c1OC	.	.	-	.	.	.	.
Cn1nc(C(C)(C)C)cc1C(=O)N1CCCCC1c1cc(C(=O)Nc2ccc(F)c(Cl)c2)no1 (stereo unspecified)	.	.	-	.	.	.	.
Cc1sc(NC(=O)c2ccco2)c(C(c2cccnc2)N2CCN(CCO)CC2)c1C (stereo unspecified)	-	-	-	-	-	-	.
CCOC(=O)c1cc(-c2ccccc2)sc1NC(=O)COC(=O)c1cccc(S(N)(=O)=O)c1	-	-	78	-	-	-	68
CCOc1ccccc1-c1cnc(NC)cn1	.	.	-	.	.	.	.
CCN1CCN(Cc2ccc(NC(=O)c3cc(NC(=O)c4cncc(-c5cccs5)c4)cc(OC)c3)cc2C(F)(F)F)CC1	.	.	57	-	.	.	44
CCc1ccc(S(=O)(=O)NCc2ccc(C(=O)NCCN(Cc3ccccc3)C(C)C)cc2)cc1	.	.	-	.	.	.	.
CCOC(=O)CN(C(=O)CSc1nnc2c(n1)[nH]c1ccccc12)c1ccccc1	-	-	50.6	-	.	-	-
Cc1ccc2c(c1)N(C(=O)CCC(=O)NCCCN1CCC(Cc3ccccc3)CC1)CCO2	.	.	60.8	-	-	.	59.8
Cc1cccc(S(=O)(=O)NC(=O)C2(C)CCN2C(=O)Cc2ccc(Cl)cc2Cl)c1 (stereo unspecified)	.	.	-	.	.	.	.
CCCCOc1ccccc1NC(=O)Cn1c(-c2nonc2N)nc2ccccc21	-	-	72.8	-	-	-	64.0
Cc1cc(C)c(C(=O)Nc2ccc3c(c2)OCCO3)c(C)c1	.	.	-	.	.	.	.
CCOC(=O)c1c(NCC(C)C)c2ccccc2[nH]c1=O	-	-	-	-	-	-	.
